One compound from ChEMBL document CHEMBL4270554, “Discovery of the cancer cell selective dual acting anti-cancer agent (Z)-2-(1H-indol-3-yl)-3-(isoquinolin-5-yl)acrylonitrile (A131)” (Eur J Med Chem, 2018) can be followed below.

For one series, the system named is HCT-15. The series is described as follows: Antiproliferative activity against human HCT15 cells after 72 hrs by MTT assay. It is filed as functional. The conditions noted are these: HCT-15, 72 h. In short, it runs like this: (§1)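 Cells cultured at 37 °C, 5% CO₂ in medium with 10% FBS and penicillin/streptomycin, used within 12-20 passages. Seeded at 2.5×10^3 cells/well for 24 h, then compound added from DMSO stocks at 200-fold final concentration (final DMSO 0.5% v/v). After 72 h, 0.5 mg/mL MTT for 3 h, formazan dissolved in DMSO, A570 read. IC50 from sigmoidal fit; three independent determinations.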
On the technique in general: Formazan colour is commonly taken as a measure of viable cells.

The test system of another series is DLD-1. The series is described as follows: Antiproliferative activity against human DLD1 cells after 72 hrs by MTT assay. It is filed as functional. The settings on record: DLD-1, 72 h. In short, it runs like this:
as §1

For another series, the system named is NUGC-3. Kind of series: Antiproliferative activity against human NUGC3 cells after 72 hrs by MTT assay. The settings on record: NUGC-3, 72 h. Type of series: functional. A digest of the protocol: as §1
The nature of series [1]: Half life in pooled male rat liver microsomes at 3 uM preincubated for 5 mins followed by NADPH addition measured after 45 mins by LC-MS/MS method. Type of series: ADME, microsome. In short, it runs like this: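 Pooled female or male rat liver microsomes (0.3 mg protein/mL) with 3 μM substrate in 0.1 M phosphate buffer pH 7.4, pre-incubated 5 min at 37 °C, started with 1 mM NADPH. Samples at 0-45 min quenched in cold acetonitrile with internal standard, analysed by LC-MS/MS. Triplicates; midazolam positive control, no-NADPH negative control.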

A further series deals with HeLa. Kind of series: Induction of autophagy in human HeLa cells assessed as increase in LC3-2 to LC3-1 ratio at 5 uM after 6 hrs by immunoblot analysis relative to control. It is filed as functional. In short, it runs like this:
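HeLa cells were exposed for 6 h to the compound at 0.625, 1.25, 2.5, 5 or 10 µM, or to DMSO. Cells were lysed in 1% Triton buffer (pH 8.0) with protease and phosphatase inhibitors. Lysates were resolved by 14% SDS-PAGE and immunoblotted for LC3, with β-actin probed. The LC3-II/LC3-I band-intensity ratio was expressed relative to the DMSO control.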
For orientation: A western blot detects proteins with antibodies after separation by electrophoresis.

A further series concerns IM95. The series is described as follows: Antiproliferative activity against human IM95 cells after 72 hrs by MTT assay. Type of series: functional. The conditions noted are these: IM95, 72 h. A digest of the protocol: as §1
The test system of a further series is MDA-MB-231. Kind of series: Antiproliferative activity against human MDA-MB-231 cells after 72 hrs by MTT assay. Type of series: functional. The settings on record: MDA-MB-231, 72 h. In short, it runs like this: as §1

The term GI50 denotes the concentration at which growth is held to half of that of the control. As usually defined, the half-life is the time needed for the level to fall by half in the phase considered.

Molecules are shown by their SMILES.

Take `N#C/C(=C\c1cccc2cnccc12)c1c[nH]c2ccccc12`: the 50% growth inhibitory concentration (GI50) in the series on HCT-15 is 500 nM; in the series on DLD-1, 1200 nM; with NUGC-3, 1000 nM; with IM95, 1000 nM; in the series with MDA-MB-231, 1100 nM. Further, in series [1], the half-life at 3 µM amounted to 7.7 min. Moreover, in the series with HeLa, the “fold change (FC)” value was found to be 4.3.
